Source: ChEMBL document CHEMBL1122522, “Conformationally restricted retinoids” (1984)

Assays:
[1] = tested on: Cricetinae gen. sp.; assay: Molarity required to effect reversal of keratinization in 50% of cultures.; type: functional, Cricetulus griseus
[2] = biological target: T1, Ornithine decarboxylase (Mus musculus) (UniProt P00860); assay: Inhibition of the induction of ornithine decarboxylase in mouse epidermis by the tumor promoter 12-O-tetradecanoylphorbol-13-acetate (ODC) at dose 17 nmol
T1 sequence (whole entry): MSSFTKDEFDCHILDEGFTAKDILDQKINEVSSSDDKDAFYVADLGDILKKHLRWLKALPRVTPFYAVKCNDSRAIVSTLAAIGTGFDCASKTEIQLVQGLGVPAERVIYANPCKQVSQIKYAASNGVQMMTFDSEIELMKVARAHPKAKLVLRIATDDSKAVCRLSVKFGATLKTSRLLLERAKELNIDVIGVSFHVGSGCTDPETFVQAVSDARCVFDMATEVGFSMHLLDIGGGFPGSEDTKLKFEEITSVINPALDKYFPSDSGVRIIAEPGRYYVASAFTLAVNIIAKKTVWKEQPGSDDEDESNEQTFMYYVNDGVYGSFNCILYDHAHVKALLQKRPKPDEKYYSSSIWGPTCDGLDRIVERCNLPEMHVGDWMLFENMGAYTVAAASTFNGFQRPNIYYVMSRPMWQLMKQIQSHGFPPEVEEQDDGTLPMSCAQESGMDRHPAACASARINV

[3] = biological target: T1, Ornithine decarboxylase (Mus musculus); assay: Inhibition of the induction of ornithine decarboxylase in mouse epidermis by the tumor promoter 12-O-tetradecanoylphorbol-13-acetate (ODC) at dose 1.7 nmol
[4] = tested on: Cricetinae gen. sp.; assay: Activity of compound the was expressed as ratio of active hamster tracheal organ cultures(TOC) to the total cultures at 10e-9 M concentration; type: functional, Cricetulus griseus, Trachea
Method in brief: (§1)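 Tracheal organ cultures came from vitamin A-deficient hamsters. Each culture was scored for reversal of keratinization and reported as active cultures out of total cultures at each retinoid concentration tested (10⁻⁸ to 10⁻¹² M). The protocol followed earlier published methods.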

[5] = tested on: Cricetinae gen. sp.; assay: Activity of compound the was expressed as ratio of active hamster tracheal organ cultures(TOC) to the total cultures at 10e-10 M concentration; type: functional, Cricetulus griseus, Trachea; method in brief: as §1
[6] = tested on: Cricetinae gen. sp.; assay: Activity of compound the was expressed as ratio of active hamster tracheal organ cultures(TOC) to the total cultures at 10e-8 M concentration; type: functional, Cricetulus griseus, Trachea; method in brief: as §1
[7] = Percent survivors at dose 600 umol/kg day; type: functional, Mus musculus
Method in brief: (§2)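 Adult female Swiss mice (20–25 g) had chow and water ad libitum. The retinoid was homogenized as a suspension in aqueous 8% Cremophor EL plus 10% propylene glycol. It was given ip as 10 weekday injections over 14 days. Controls received vehicle alone. Survivors were weighed on days 1, 5, 10 and 15, and dates of death were recorded. Survival was scored at days 8 and 15.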

[8] = tested on: Cricetinae gen. sp.; assay: Activity of compound the was expressed as ratio of active hamster tracheal organ cultures(TOC) to the total cultures at 10e-10 M concentration; 4/13; type: functional, Cricetulus griseus, Trachea; method in brief: as §1
[9] = Percent survivors at dose 100 umol/kg day; type: functional, Mus musculus; method in brief: as §2
[10] = Mortality range in days at dose 600 umol/kg day; 7-10; type: functional, Mus musculus; method in brief: as §2
[11] = organism: Mus musculus; assay: Percent decrease in average number of papillomas at dose 17 nmol; type: functional
Method in brief: (§3)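 Female Charles River CD-1 mice, 8 weeks old, in random groups of 25–30, were shaved 2 days before initiation with 200 nmol DMBA in acetone on the back. From 2 weeks on, 8.5 nmol TPA was applied twice weekly for 20 weeks. Retinoid in 0.2 mL acetone, or acetone alone for controls, was given 1 h before each TPA dose. Papillomas were counted weekly, and mean papillomas per mouse were compared with controls at 20 weeks.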

[12] = Percent survivors at dose 300 umol/kg day; type: functional, Mus musculus; method in brief: as §2
[13] = Percent survivors at dose 200 umol/kg day; type: functional, Mus musculus; method in brief: as §2
[14] = organism: Mus musculus; assay: Tested for relative activity in a 20-week anti-papilloma experiment in female CD-1 mice at dose 17 nmol; type: functional; method in brief: as §3
[15] = Percent survivors at dose 30 umol/kg day; type: functional, Mus musculus; method in brief: as §2
[16] = Mortality range in days at dose 200 umol/kg day; type: functional, Mus musculus; method in brief: as §2
[17] = organism: Mus musculus; assay: Tested for relative activity in a 20-week anti-papilloma experiment in female CD-1 mice at dose 170 nmol; type: functional; method in brief: as §3
[18] = organism: Mus musculus; assay: Percent decrease in average number of papillomas at dose 170 nmol; type: functional; method in brief: as §3
[19] = tested on: Cricetinae gen. sp.; assay: Activity of compound the was expressed as ratio of active hamster tracheal organ cultures(TOC) to the total cultures at 10e-8 M concentration; 7/7; type: functional, Cricetulus griseus, Trachea; conditions: at 0.01 µM
[20] = Mortality range in days at dose 300 umol/kg day; 12-15; type: functional, Mus musculus; method in brief: as §2
[21] = tested on: Cricetinae gen. sp.; assay: Activity of compound the was expressed as ratio of active hamster tracheal organ cultures(TOC) to the total cultures at 10e-9 M concentration; 7/7; type: functional, Cricetulus griseus, Trachea; method in brief: as §1
[22] = tested on: Cricetinae gen. sp.; assay: Activity of compound the was expressed as ratio of active hamster tracheal organ cultures(TOC) to the total cultures at 10e-12 M concentration; 0/6; type: functional, Cricetulus griseus, Trachea; conditions: in the assay text read “1 nM” for “10 pM”; method in brief: as §1
[23] = tested on: Cricetinae gen. sp.; assay: Activity of compound the was expressed as ratio of active hamster tracheal organ cultures(TOC) to the total cultures at 10e-11 M concentration; 7/7; type: functional, Cricetulus griseus, Trachea; conditions: in the assay text read “10e-9 M” for “100 pM”; method in brief: as §1
[24] = tested on: Cricetinae gen. sp.; assay: Activity of compound the was expressed as ratio of active hamster tracheal organ cultures(TOC) to the total cultures at 10e-10 M concentration; 7/7; type: functional, Cricetulus griseus, Trachea; conditions: in the assay text read “10e-8 M” for “1 nM”; method in brief: as §1
[25] = biological target: T1, Ornithine decarboxylase (Mus musculus); assay: Inhibition of the induction of ornithine decarboxylase in mouse epidermis by the tumor promoter 12-O-tetradecanoylphorbol-13-acetate (ODC) at dose 1.7 nmol * p<0.001
[26] = biological target: T1, Ornithine decarboxylase (Mus musculus); assay: Inhibition of the induction of ornithine decarboxylase in mouse epidermis by the tumor promoter 12-O-tetradecanoylphorbol-13-acetate (ODC) at dose 17 nmol * p<0.001
[27] = tested on: Cricetinae gen. sp.; assay: Activity of compound the was expressed as ratio of active hamster tracheal organ cultures(TOC) to the total cultures at 10e-8 M concentration; 1/5; type: functional, Cricetulus griseus, Trachea; method in brief: as §1
[28] = tested on: Cricetinae gen. sp.; assay: Activity of compound the was expressed as ratio of active hamster tracheal organ cultures(TOC) to the total cultures at 10e-9 M concentration; 1/5; type: functional, Cricetulus griseus, Trachea; method in brief: as §1
[29] = tested on: Cricetinae gen. sp.; assay: Activity of compound the was expressed as ratio of active hamster tracheal organ cultures(TOC) to the total cultures at 10e-9 M concentration; 4/7; type: functional, Cricetulus griseus, Trachea; method in brief: as §1
[30] = tested on: Cricetinae gen. sp.; assay: Activity of compound the was expressed as ratio of active hamster tracheal organ cultures(TOC) to the total cultures at 10e-10 M concentration; 3/7; type: functional, Cricetulus griseus, Trachea; method in brief: as §1
[31] = tested on: Cricetinae gen. sp.; assay: Activity of compound the was expressed as ratio of active hamster tracheal organ cultures(TOC) to the total cultures at 10e-8 M concentration; 6/7; type: functional, Cricetulus griseus, Trachea; method in brief: as §1
[32] = biological target: T1, Ornithine decarboxylase (Mus musculus); assay: Inhibition of the induction of ornithine decarboxylase in mouse epidermis by the tumor promoter 12-O-tetradecanoylphorbol-13-acetate (ODC) at dose 1.7 nmol * p<0.001* inhibition not significant
[33] = tested on: Cricetinae gen. sp.; assay: Activity of compound the was expressed as ratio of active hamster tracheal organ cultures(TOC) to the total cultures at 10e-8 M concentration; 4/7; type: functional, Cricetulus griseus, Trachea; method in brief: as §1
[34] = tested on: Cricetinae gen. sp.; assay: Activity of compound the was expressed as ratio of active hamster tracheal organ cultures(TOC) to the total cultures at 10e-9 M concentration; 2/6; type: functional, Cricetulus griseus, Trachea; method in brief: as §1
[35] = tested on: Cricetinae gen. sp.; assay: Activity of compound the was expressed as ratio of active hamster tracheal organ cultures(TOC) to the total cultures at 10e-10 M concentration; 1/7; type: functional, Cricetulus griseus, Trachea; method in brief: as §1
[36] = biological target: T1, Ornithine decarboxylase (Mus musculus); assay: Inhibition of the induction of ornithine decarboxylase in mouse epidermis by the tumor promoter 12-O-tetradecanoylphorbol-13-acetate (ODC) at dose 17 nmol * inhibition not significant

Question: Which ED50 [1] does the source give for `CC1=C(c2ccc(-c3ccc(C(=O)O)cc3)cc2)C(C)(C)CCC1` here?
Answer: Its ED50 is 3e-09.

Question: What about the inhibition [2] of the same molecule?
Answer: Its inhibition is 55%.

Question: What about the inhibition [3] of the same molecule?
Answer: Its inhibition is 34%.

Question: And the Activity [4]?
Answer: Its Activity is 2%.

Question: What about the Activity [5] of the same molecule?
Answer: The Activity was 2%.

Question: And the Activity [6]?
Answer: The Activity was 7%.

Question: What does the source list for `C/C(=C\c1ccc(C(=O)O)cc1)c1ccc2c(c1)C(C)(C)CCO2`?
Answer: Survivors at day 8 [7]: 70%; Survivors at day 15 [7]: 0%; Activity [8]: 4%; Survivors at day 8 [9]: 100%; Survivors at day 15 [9]: 100%; Mortality range [10]: 10 days; Decrease [11]: 75%; ED50 [1]: 2e-10; inhibition [2]: 81%; inhibition [3]: 42%; Survivors at day 8 [12]: 100%; Survivors at day 15 [12]: 50%; Survivors at day 8 [13]: 100%; Survivors at day 15 [13]: 90%; Activity [14]: 53%; Survivors at day 8 [15]: 100%; Mortality range [16]: 14 days; Activity [17]: 38%; Decrease [18]: 94%; Activity [19]: 7%; Mortality range [20]: 15 days; Activity [21]: 100%

Question: With `CCOC(=O)c1ccc(/C=C(\C)[C@H]2CC2C2=C(C)CCCC2(C)C)cc1` (some centres undefined) as the molecule, how does the Activity [22] read?
Answer: Its Activity is 0%.

Question: And the Activity [23]?
Answer: The Activity was 7%.

Question: And the Activity [24]?
Answer: The Activity was 7%.

Question: And the ED50 [1]?
Answer: Its ED50 is 3e-10.

Question: What about the inhibition [25] of the same molecule?
Answer: Its inhibition is 77%.

Question: And the inhibition [26]?
Answer: The inhibition was 80%.

Question: Which ED50 [1] does the source give for `CC1=C(/C=C/c2ccc(/C(C)=C/C(=O)O)cc2)C(C)(C)CCC1` here?
Answer: Its ED50 is greater than 1e-08.

Question: What about the Activity [27] of the same molecule?
Answer: The Activity was 1%.

Question: And the Activity [28]?
Answer: The Activity was 1%.

Question: With `CC1=C(/C=C/C(C)=C/C=C/c2ccc(C(=O)O)cc2)C(C)(C)CCC1` [PELRETIN] as the molecule, how does the ED50 [1] read?
Answer: Its ED50 is 4e-10.

Question: And the inhibition [2]?
Answer: Its inhibition is 56%.

Question: And the inhibition [3]?
Answer: The inhibition was 33%.

Question: What about the Activity [29] of the same molecule?
Answer: The Activity was 57%.

Question: And the Activity [30]?
Answer: The Activity was 3%.

Question: What about the Activity [31] of the same molecule?
Answer: Its Activity is 6%.

Question: With `CCOC(=O)c1ccc(C2CC2c2ccc3c(c2)C2CCC3C2)cc1` (centres undefined) as the molecule, how does the inhibition [32] read?
Answer: The inhibition was 12%.

Question: What about the Activity [33] of the same molecule?
Answer: Its Activity is 4%.

Question: And the Activity [34]?
Answer: The Activity was 33%.

Question: What about the ED50 [1] of the same molecule?
Answer: The ED50 was 5e-09.

Question: And the Activity [35]?
Answer: The Activity was 1%.

Question: And the inhibition [36]?
Answer: The inhibition was 0%.
